Results as given in ChEMBL document CHEMBL1914368, “Imidazo[1,5-a]quinoxalines as irreversible BTK inhibitors for the treatment of rheumatoid arthritis” (Bioorg Med Chem Lett, 2011).
Active and inactive are the calls of the source. The rule behind the calls is not given here.

Experiments:
[1] = biological target: Receptor tyrosine-protein kinase erbB-4 (Homo sapiens, UniProt Q15303); test: Inhibition of ERBB4 relative to control
[2] = biological target: Tyrosine-protein kinase Lyn (Homo sapiens, UniProt P07948); test: Inhibition of LYN-A expressed in Sf9 cells after 60 mins by TR-FRET Assay
[3] = biological target: T1, Tyrosine-protein kinase Lck (Homo sapiens, UniProt P06239); test: Inhibition of C-terminal His6-tagged human full-length LCK expressed in Sf9 cells after 60 mins by TR-FRET Assay
Target sequence in this assay (P06239 whole entry): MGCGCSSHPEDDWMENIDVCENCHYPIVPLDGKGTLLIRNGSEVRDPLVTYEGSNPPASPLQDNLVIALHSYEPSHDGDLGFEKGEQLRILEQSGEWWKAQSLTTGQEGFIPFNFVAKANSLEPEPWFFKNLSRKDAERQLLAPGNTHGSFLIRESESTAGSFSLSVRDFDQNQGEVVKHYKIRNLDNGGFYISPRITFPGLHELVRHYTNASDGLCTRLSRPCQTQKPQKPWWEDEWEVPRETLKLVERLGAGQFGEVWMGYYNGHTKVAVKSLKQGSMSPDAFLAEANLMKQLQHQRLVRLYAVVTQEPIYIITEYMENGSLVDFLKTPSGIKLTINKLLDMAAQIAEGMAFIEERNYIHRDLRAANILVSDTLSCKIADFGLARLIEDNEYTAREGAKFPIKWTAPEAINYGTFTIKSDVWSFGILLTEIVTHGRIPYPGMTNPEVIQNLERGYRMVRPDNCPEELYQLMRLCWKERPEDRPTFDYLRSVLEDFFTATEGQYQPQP

[4] = biological target: T1, Tyrosine-protein kinase Lck; test: Inhibition of C-terminal His6-tagged human full-length LCK expressed in Sf9 cells preincubated for 60 mins measured after 60 mins by TR-FRET Assay
Target sequence in this assay (P06239 whole entry): as above

[5] = AUC (0 to infinity) in mouse at 2 mg/kg, iv; type: ADME, organism-based; design: time infinity, dose 2 mg/kg, route intravenous; details: plasma
[6] = Half life in mouse at 10 mg/kg, po; type: ADME, organism-based; design: dose 10 mg/kg, route oral; details: in vivo
[7] = Clearance in mouse at 2 mg/kg, iv; type: ADME, organism-based; design: dose 2 mg/kg, route intravenous; details: in vivo
[8] = Tmax in mouse at 10 mg/kg, po; type: ADME, organism-based; design: dose 10 mg/kg, route oral; details: in vivo
Procedure, shortened: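 Mouse pharmacokinetics from single dosing at 2 mg/kg iv and 10 mg/kg po. The study derived AUC, T1/2, clearance, Vss, Tmax, Cmax and oral bioavailability (%F) from the paired iv and po arms.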

[9] = biological target: Ephrin type-B receptor 3 (Homo sapiens) (UniProt P54753); test: (§1) Inhibition of EPHB3 relative to control; details: concentration not given here
Ephrin type-B receptor 3 = Ephrin type-B receptor 3 (Homo sapiens, UniProt P54753); test: as §1
[10] = Cmax in mouse at 10 mg/kg, po; type: ADME, organism-based; design: dose 10 mg/kg, route oral; details: in vivo
Mus musculus = test: Antiarthritic activity in DBA/1 JBomTac mouse collagen-induced arthritis model assessed as inhibition of disease progression at 3 mg/kg, po qd measured on day 5 to 22; type: functional, organism-based; design: dose 3 mg/kg
Procedure, shortened: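 Semi-therapeutic collagen-induced arthritis model. Blinded paw scoring used a 0–4 scale, reported as mean and SEM. Comparison to vehicle used Student's t-test, P <0.05.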

[11] = biological target: Tyrosine-protein kinase ABL1 (Homo sapiens, UniProt P00519); test: Inhibition of Abl1 relative to control
[12] = biological target: Tyrosine-protein kinase ABL2 (Homo sapiens) (UniProt P42684); test: Inhibition of ABL2 relative to control; details: concentration not given here
[13] = biological target: Tyrosine-protein kinase Blk (Homo sapiens, UniProt P51451); test: Inhibition of BLK relative to control
[14] = biological target: Tyrosine-protein kinase BTK (Homo sapiens, UniProt Q06187); test: Inhibition of BTK relative to control
[15] = biological target: Tyrosine-protein kinase CSK (Homo sapiens) (UniProt P41240); test: Inhibition of CSK relative to control; details: concentration not given here
[16] = biological target: Tyrosine-protein kinase Fer (Homo sapiens) (UniProt P16591); test: Inhibition of FER relative to control; details: concentration not given here
[17] = biological target: Tyrosine-protein kinase Fgr (Homo sapiens) (UniProt P09769); test: Inhibition of FGR relative to control; details: concentration not given here
[18] = biological target: Vascular endothelial growth factor receptor 1 (Homo sapiens) (UniProt P17948); test: Inhibition of FLT1 relative to control; details: concentration not given here
[19] = biological target: Receptor-type tyrosine-protein kinase FLT3 (Homo sapiens) (UniProt P36888); test: Inhibition of FLT3 relative to control; details: concentration not given here
[20] = biological target: Serine/threonine-protein kinase mTOR (Homo sapiens) (UniProt P42345); test: Inhibition of FRAP1 relative to control; details: concentration not given here
[21] = biological target: Tyrosine-protein kinase FRK (Homo sapiens, UniProt P42685); test: Inhibition of FRK relative to control
[22] = biological target: Tyrosine-protein kinase HCK (Homo sapiens) (UniProt P08631); test: Inhibition of HCK relative to control; details: concentration not given here
[23] = biological target: Insulin receptor (Homo sapiens) (UniProt P06213); test: Inhibition of INSR relative to control; details: concentration not given here
[24] = biological target: T1, Tyrosine-protein kinase Lck; test: Inhibition of LCK relative to control; details: concentration not given here
Target sequence in this assay (P06239 2-509 limits assumed): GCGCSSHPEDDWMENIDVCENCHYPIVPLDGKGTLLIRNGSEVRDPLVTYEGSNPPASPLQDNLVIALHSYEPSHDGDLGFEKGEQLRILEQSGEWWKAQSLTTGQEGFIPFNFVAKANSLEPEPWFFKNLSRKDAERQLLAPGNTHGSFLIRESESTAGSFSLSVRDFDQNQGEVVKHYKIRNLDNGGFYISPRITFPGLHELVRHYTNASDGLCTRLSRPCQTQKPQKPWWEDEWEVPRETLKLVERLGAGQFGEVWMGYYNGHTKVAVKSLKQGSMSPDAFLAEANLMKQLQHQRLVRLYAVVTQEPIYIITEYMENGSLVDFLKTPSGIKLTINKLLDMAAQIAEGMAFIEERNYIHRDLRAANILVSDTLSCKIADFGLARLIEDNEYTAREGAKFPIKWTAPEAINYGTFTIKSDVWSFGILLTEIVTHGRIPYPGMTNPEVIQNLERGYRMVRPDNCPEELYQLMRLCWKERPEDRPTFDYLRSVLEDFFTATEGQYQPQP

[25] = biological target: Mitogen-activated protein kinase 1 (Homo sapiens) (UniProt P28482); test: Inhibition of MAPK1 relative to control; details: concentration not given here
[26] = biological target: Serine/threonine-protein kinase MARK1 (Homo sapiens) (UniProt Q9P0L2); test: Inhibition of MARK1 relative to control; details: concentration not given here
[27] = tested on: Hepatocyte growth factor receptor (Homo sapiens), P08581 [M1250T]; test: Inhibition of MET M1250T mutant relative to control; details: concentration not given here
[28] = biological target: Platelet-derived growth factor receptor beta (Homo sapiens) (UniProt P09619); test: Inhibition of PDGFRbeta relative to control; details: concentration not given here
[29] = biological target: Phosphatidylinositol 4-phosphate 3-kinase C2 domain-containing subunit beta (Homo sapiens) (UniProt O00750); test: Inhibition of PI3K-C2 beta relative to control; details: concentration not given here
[30] = biological target: RAF proto-oncogene serine/threonine-protein kinase (Homo sapiens) (UniProt P04049); test: Inhibition of RAF1 relative to control; details: concentration not given here
[31] = biological target: Proto-oncogene tyrosine-protein kinase receptor Ret (Homo sapiens) (UniProt P07949); test: Inhibition of RET relative to control; details: concentration not given here
[32] = biological target: Receptor-interacting serine/threonine-protein kinase 2 (Homo sapiens) (UniProt O43353); test: Inhibition of RIPK2 relative to control; details: concentration not given here
[33] = biological target: Ribosomal protein S6 kinase alpha-1 (Homo sapiens) (UniProt Q15418); test: Inhibition of RSK1 relative to control; details: concentration not given here
[34] = biological target: Tyrosine-protein kinase SYK (Homo sapiens) (UniProt P43405); test: Inhibition of SYK relative to control; details: concentration not given here
[35] = biological target: Serine/threonine-protein kinase TBK1 (Homo sapiens) (UniProt Q9UHD2); test: Inhibition of TBK1 relative to control; details: concentration not given here
[36] = biological target: Tyrosine-protein kinase Tec (Homo sapiens) (UniProt P42680); test: Inhibition of TEC relative to control; details: concentration not given here

Chain of Tyrosine-protein kinase FRK (P42685 whole entry): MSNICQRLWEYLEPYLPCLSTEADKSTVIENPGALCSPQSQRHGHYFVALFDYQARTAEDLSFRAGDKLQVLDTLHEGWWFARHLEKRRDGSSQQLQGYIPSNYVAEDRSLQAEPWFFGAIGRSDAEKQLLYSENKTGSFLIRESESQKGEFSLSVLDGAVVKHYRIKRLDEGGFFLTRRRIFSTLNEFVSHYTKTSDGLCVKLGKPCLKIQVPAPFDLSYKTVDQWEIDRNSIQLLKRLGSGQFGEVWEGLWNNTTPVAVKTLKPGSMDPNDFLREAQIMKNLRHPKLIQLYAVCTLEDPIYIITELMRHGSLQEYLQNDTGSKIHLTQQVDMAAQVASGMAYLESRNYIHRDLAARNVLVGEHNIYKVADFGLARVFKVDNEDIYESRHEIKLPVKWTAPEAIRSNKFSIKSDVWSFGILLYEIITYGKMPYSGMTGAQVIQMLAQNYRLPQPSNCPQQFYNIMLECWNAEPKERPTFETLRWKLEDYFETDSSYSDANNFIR
Chain of Receptor-interacting serine/threonine-protein kinase 2 (Homo sapiens) (O43353 whole entry): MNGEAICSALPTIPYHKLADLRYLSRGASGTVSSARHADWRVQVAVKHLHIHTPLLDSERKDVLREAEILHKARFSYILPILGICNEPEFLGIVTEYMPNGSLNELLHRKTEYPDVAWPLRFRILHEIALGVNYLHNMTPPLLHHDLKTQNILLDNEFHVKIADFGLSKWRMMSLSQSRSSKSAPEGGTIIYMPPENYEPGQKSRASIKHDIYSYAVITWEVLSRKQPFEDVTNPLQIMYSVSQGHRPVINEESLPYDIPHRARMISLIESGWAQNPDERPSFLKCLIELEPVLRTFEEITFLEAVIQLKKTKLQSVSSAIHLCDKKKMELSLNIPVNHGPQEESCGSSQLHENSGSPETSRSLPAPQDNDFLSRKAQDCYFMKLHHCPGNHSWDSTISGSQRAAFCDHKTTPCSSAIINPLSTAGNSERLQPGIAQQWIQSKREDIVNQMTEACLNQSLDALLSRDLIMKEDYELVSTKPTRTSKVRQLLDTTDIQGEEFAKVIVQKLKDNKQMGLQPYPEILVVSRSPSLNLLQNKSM
Chain of Receptor-type tyrosine-protein kinase FLT3 (Homo sapiens) (P36888 whole entry): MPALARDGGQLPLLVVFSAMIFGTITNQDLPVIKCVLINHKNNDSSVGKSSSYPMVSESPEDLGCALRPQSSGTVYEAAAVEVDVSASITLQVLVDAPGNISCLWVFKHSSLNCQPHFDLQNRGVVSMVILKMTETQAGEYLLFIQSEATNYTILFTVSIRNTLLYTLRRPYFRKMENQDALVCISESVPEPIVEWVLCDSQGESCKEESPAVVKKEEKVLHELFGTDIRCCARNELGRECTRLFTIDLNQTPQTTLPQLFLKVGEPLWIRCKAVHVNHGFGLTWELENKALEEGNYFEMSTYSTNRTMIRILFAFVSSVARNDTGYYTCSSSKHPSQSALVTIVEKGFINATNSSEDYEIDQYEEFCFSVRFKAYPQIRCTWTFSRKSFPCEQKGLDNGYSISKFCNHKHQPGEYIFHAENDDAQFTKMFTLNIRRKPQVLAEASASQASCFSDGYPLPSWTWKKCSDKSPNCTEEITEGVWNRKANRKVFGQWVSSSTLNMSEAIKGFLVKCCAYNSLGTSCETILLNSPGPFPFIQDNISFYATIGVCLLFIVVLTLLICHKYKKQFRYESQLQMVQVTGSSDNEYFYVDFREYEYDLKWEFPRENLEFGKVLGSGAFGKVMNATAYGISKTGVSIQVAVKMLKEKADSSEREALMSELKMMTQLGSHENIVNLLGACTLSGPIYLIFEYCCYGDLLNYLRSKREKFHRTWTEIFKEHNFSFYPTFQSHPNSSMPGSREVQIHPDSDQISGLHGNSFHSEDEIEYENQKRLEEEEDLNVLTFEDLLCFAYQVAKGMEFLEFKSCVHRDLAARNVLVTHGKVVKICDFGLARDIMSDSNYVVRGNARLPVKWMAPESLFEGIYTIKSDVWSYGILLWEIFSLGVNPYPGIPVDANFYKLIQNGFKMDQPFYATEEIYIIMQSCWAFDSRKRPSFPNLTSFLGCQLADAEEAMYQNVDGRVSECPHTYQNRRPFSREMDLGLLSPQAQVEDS
Chain of RAF proto-oncogene serine/threonine-protein kinase (Homo sapiens) (P04049 whole entry): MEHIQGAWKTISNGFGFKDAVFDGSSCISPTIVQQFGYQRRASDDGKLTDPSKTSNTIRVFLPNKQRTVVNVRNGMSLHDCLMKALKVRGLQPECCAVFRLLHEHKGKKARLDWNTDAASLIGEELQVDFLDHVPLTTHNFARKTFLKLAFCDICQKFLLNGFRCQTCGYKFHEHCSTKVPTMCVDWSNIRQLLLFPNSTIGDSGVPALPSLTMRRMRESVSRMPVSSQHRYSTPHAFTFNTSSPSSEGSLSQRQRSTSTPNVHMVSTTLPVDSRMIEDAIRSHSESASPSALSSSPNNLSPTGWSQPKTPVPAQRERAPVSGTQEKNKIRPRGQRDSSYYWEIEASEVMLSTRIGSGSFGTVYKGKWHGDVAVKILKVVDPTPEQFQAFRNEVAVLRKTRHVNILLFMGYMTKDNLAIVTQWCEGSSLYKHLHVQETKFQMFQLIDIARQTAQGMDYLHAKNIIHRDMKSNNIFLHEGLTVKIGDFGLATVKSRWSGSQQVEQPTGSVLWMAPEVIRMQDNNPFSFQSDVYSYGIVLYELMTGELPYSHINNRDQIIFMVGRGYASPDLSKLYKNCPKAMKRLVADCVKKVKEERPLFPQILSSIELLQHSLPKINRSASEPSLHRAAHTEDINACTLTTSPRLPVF
Chain of Serine/threonine-protein kinase MARK1 (Homo sapiens) (Q9P0L2 whole entry, looked up): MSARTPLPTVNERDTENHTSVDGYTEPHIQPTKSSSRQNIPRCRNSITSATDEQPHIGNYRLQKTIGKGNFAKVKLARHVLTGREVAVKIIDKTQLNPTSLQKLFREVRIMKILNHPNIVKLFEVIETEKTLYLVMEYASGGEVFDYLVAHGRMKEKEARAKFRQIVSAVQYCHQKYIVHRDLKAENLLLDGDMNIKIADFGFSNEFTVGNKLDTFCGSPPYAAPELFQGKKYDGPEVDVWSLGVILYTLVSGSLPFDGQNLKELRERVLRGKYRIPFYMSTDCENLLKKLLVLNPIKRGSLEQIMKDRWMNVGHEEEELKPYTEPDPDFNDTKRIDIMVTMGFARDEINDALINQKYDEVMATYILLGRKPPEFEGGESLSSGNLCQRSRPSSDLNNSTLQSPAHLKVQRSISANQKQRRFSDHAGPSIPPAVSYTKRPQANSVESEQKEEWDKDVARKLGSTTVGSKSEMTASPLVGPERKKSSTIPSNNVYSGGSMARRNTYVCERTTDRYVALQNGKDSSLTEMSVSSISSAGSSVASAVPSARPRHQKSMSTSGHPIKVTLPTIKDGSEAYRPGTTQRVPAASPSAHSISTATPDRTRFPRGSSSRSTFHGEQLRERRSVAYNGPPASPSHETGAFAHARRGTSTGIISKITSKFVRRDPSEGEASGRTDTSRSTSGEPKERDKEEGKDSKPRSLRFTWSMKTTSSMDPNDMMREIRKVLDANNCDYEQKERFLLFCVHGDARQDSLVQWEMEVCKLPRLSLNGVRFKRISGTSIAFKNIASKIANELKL
Chain of Tyrosine-protein kinase CSK (Homo sapiens) (P41240 2-450 limits assumed): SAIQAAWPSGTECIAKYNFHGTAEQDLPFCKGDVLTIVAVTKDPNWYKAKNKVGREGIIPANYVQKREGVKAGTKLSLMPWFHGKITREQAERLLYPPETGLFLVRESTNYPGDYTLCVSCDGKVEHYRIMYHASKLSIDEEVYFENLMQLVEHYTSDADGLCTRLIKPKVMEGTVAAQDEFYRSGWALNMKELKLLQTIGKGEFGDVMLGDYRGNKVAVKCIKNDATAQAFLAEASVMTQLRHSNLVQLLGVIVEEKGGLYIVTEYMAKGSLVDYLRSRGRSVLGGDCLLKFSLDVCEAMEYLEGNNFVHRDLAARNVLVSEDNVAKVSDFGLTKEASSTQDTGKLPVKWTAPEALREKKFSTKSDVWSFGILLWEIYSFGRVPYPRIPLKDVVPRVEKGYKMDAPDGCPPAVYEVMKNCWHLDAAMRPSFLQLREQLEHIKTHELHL

IC50 [1]: 43.7 nM | IC50 [2]: 624 nM | IC50 [3]: 772 nM | IC50 [4]: 755 nM | AUC(0-inf) [5]: 510 ng·h/mL | half-life [6]: 120 min | clearance [7]: 63 mL/min/kg | Tmax [8]: 3 h | inhibition [9]: 50% | IC50 (Ephrin type-B receptor 3): 350 nM | Cmax [10]: 220 ng/mL | IC50 [11]: 109 nM | inhibition [12]: 65% | IC50 [13]: 16 nM | inhibition ([13]; concentration not given here): 109% | IC50 [14]: 3.31 nM | inhibition [15]: 15% | inhibition [16]: 7% | inhibition [17]: 15% | inhibition [18]: 1% | inhibition [19]: -8% | inhibition [20]: 0% | IC50 [21]: 611 nM | inhibition ([21]; concentration not given here): 60% | inhibition [22]: 5% | inhibition [23]: -5% | inhibition [24]: 25% | inhibition [25]: -4% | inhibition [26]: 8% | inhibition [27]: 5% | inhibition [28]: 2% | inhibition [29]: 11% | inhibition [30]: 9% | inhibition [31]: 6% | inhibition [32]: 8% | inhibition [33]: 0% | inhibition [34]: 0% | inhibition [35]: -5% | inhibition [36]: 42%
Compound: Cc1ccccc1Nc1nc2cc(F)c(N(C)C(=O)/C=C/CN(C)C)cc2n2cncc12
Activity (Mus musculus): Active
